# Measurements: ChEMBL document CHEMBL4715714, “Design, synthesis and biological evaluation of thiosemicarbazones, hydrazinobenzothiazoles and arylhydrazones as anticancer agents with a potential to overcome multidrug resistance” (Eur J Med Chem, 2016)
# Calls of active or inactive are those of the source. The rule behind the calls is not given here.
# Key:
# [1] = system: MES-SA; assay: Cytotoxicity against human MES-SA cells assessed as inhibition of cell proliferation at <50 uM incubated for 72 hrs by MTT assay; assay type: functional, cell-based; conditions: dose microM <50, time 72.0 hrs
# In short: (§1)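 Cells were seeded (10000/well for A2780, 5000/well for MES-SA/Dx5 and KB-3-1/V1) and left to attach 12 h, then exposed to compound for 72 h. Medium was removed, and MTT (0.83 mg/mL) was added for 1 h at 37 °C. Cells were lysed in DMSO and absorbance read at 540 nm. Signal was corrected for unstained lysate background, normalized to untreated cells, and IC50 taken from a sigmoidal dose-response fit.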
# [2] = system: MES-SA/Dx5; assay: Cytotoxicity against human MES-SA/DX5 cells assessed as inhibition of cell proliferation incubated for 72 hrs by MTT assay; assay type: functional, cell-based; conditions: for IC50: MES-SA/Dx5, 72 h; in short: as §1
# [3] = system: MES-SA/Dx5; assay: Cytotoxicity against human MES-SA/DX5 cells assessed as inhibition of cell proliferation at <50 uM incubated for 72 hrs by MTT assay; assay type: functional, cell-based; conditions: dose microM <50, time 72.0 hrs; in short: as §1
# [4] = system: MES-SA; assay: Cytotoxicity against human MES-SA cells assessed as inhibition of cell proliferation incubated for 72 hrs by MTT assay; assay type: functional, cell-based; in short: as §1
# [5] = Selectivity ratio of IC50 for human MES-SA cells to IC50 for human MES-SA/DX5 cells incubated for 72 hrs by MTT assay; assay type: functional
# In short: (§2)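 The selectivity ratio is the IC50 in P-gp-negative parental cells divided by the IC50 in the P-gp-positive resistant partner.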
# [6] = system: KB-V1; assay: Cytotoxicity against human KB-V1 cells assessed as inhibition of cell proliferation incubated for 72 hrs in presence of efflux pump inhibitor, Tariquidar by MTT assay; assay type: functional, cell-based
# [7] = system: MES-SA/Dx5; assay: Cytotoxicity against human MES-SA/DX5 cells transfected with mCherry fluorescent protein assessed as inhibition of cell proliferation incubated for 72 hrs by fluorescent assay; assay type: functional, cell-based; conditions: Homo sapiens, MES-SA/Dx5, 72 h
# In short: (§3)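 MES-SA and MES-SA/Dx5 cells were made to stably express mCherry by lentiviral transduction. Cells were seeded at 5000 (96-well) or 2500 (384-well) per well, allowed to attach 24 h, then treated with compound dilutions for 72 h. Viability was read as fluorescence, excitation 585 nm, emission 610 nm.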
# [8] = system: A2780 ADR; assay: Cytotoxicity against human A2780adr cells assessed as inhibition of cell proliferation incubated for 72 hrs in presence of efflux pump inhibitor, Tariquidar by MTT assay; assay type: functional, cell-based
# [9] = Selectivity ratio of IC50 for human MES-SA cells transfected with mCherry to IC50 for human MES-SA/DX5 cells transfected with mCherry incubated for 72 hrs by fluorescent assay; assay type: functional
# [10] = (§4) Cytotoxicity against human A2780adr cells assessed as inhibition of cell proliferation incubated for 72 hrs by MTT assay; assay type: functional, cell-based; conditions: A2780 ADR; in short: as §1
# [11] = Selectivity ratio of IC50 for human KB-3-1 cells to IC50 for human KB-V1 cells incubated for 72 hrs by MTT assay; assay type: functional; in short: as §2
# [12] = system: KB 3-1; assay: Cytotoxicity against human KB-3-1 cells assessed as inhibition of cell proliferation incubated for 72 hrs by MTT assay; assay type: functional, cell-based; conditions: for IC50: KB 3-1, 72 h; in short: as §1
# [13] = system: A2780; assay: Cytotoxicity against human A2780 cells assessed as inhibition of cell proliferation incubated for 72 hrs by MTT assay; assay type: functional, cell-based; conditions: for IC50: A2780, 72 h; in short: as §1
# [14] = system: MES-SA; assay: Cytotoxicity against human MES-SA cells transfected with mCherry fluorescent protein assessed as inhibition of cell proliferation incubated for 72 hrs by fluorescent assay; assay type: functional, cell-based; in short: as §3
# [15] = system: KB-V1; assay: Cytotoxicity against human KB-V1 cells assessed as inhibition of cell proliferation incubated for 72 hrs by MTT assay; assay type: functional, cell-based; conditions: for IC50: KB-V1, 72 h; in short: as §1
# [16] = system: MES-SA/Dx5; assay: Reduction in P-gp expression in human MES-SA/DX5 cells at IC20 concentration incubated for 5 days by calcein-AM staining based flow cytometric analysis; assay type: functional, cell-based; conditions: time 5.0 day
# In short: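 MES-SA/Dx5 cells were grown 5 days with compound at IC20 values calculated from viability assays, then recovered in drug-free medium refreshed every fifth day. At 80% confluency, cells were stained with Calcein AM with or without verapamil, with TO-PRO-3 excluding dead cells, and analysed by flow cytometry for the P-gp-negative fraction.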
# [17] = Selectivity ratio of IC50 for human A2780 cells to IC50 for human A2780adr cells incubated for 72 hrs by MTT assay; assay type: functional; in short: as §2
# [18] = system: MES-SA/Dx5; assay: Cytotoxicity against human MES-SA/DX5 cells incubated for 72 hrs in presence of efflux pump inhibitor, Tariquidar by MTT assay; assay type: functional, cell-based
# In short: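 Run as the 72 h MTT viability readout (12 h attachment, MTT 0.83 mg/mL for 1 h, DMSO lysis, A540), with the P-gp inhibitor Tariquidar at 1 µM co-present. IC50 came from sigmoidal fits of 2 to 4 independent experiments.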
# [19] = system: MES-SA/Dx5; assay: Cytotoxicity against human MES-SA/DX5 cells transfected with mCherry fluorescent protein incubated for 72 hrs in presence of efflux pump inhibitor, Tariquidar by fluorescence assay; assay type: functional, cell-based
# In short: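 The mCherry-expressing cells (lentiviral) were seeded at 5000 or 2500 per well, attached for 24 h, and exposed 72 h to compounds with Tariquidar coadministered. Live-cell signal was fluorescence at 585 nm excitation and 610 nm emission.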
# [20] = system: HFF; assay: Cytotoxicity against human HFF cells by MTT assay
# [21] = system: MES-SA; assay: Cytotoxicity against human MES-SA cells assessed as inhibition of cell proliferation at >=50 uM incubated for 72 hrs by MTT assay; assay type: functional, cell-based; conditions: dose microM >=50, time 72.0 hrs; in short: as §1
# [22] = system: MES-SA/Dx5; assay: Cytotoxicity against human MES-SA/DX5 cells assessed as inhibition of cell proliferation at >=50 uM incubated for 72 hrs by MTT assay; assay type: functional, cell-based; conditions: dose microM >=50, time 72.0 hrs; in short: as §1
# [23] = system: KB 3-1; assay: Cytotoxicity against human KB-3-1 cells assessed as inhibition of cell proliferation at >=50 uM incubated for 72 hrs by MTT assay; assay type: functional, cell-based; conditions: dose microM >=50, time 72.0 hrs; in short: as §1
# [24] = system: KB-V1; assay: Cytotoxicity against human KB-V1 cells assessed as inhibition of cell proliferation at >=50 uM incubated for 72 hrs by MTT assay; assay type: functional, cell-based; conditions: dose microM >=50, time 72.0 hrs; in short: as §1
# [25] = system: MES-SA/Dx5; assay: Reduction in P-gp expression in human MES-SA/DX5 cells measured after 5 rounds of treatment by DAPI staining based immunocytochemistry analysis; assay type: functional, cell-based
# In short: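 Treated cells were plated in chamber slides, fixed after 1 day in 4% paraformaldehyde for 15 min, and blocked 1 h (BSA, fish gelatin, goat serum, Triton X-100). They were stained with anti-P-gp MRK16 (1:500, 1 h), then PE goat anti-mouse IgG (1:250, 1 h), with DAPI 1 µM for 10 min. Imaging used fluorescence and confocal microscopy.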
# [26] = system: A2780 ADR; assay: as §4; assay type: functional, cell-based; in short: as §1
# [27] = Homo sapiens, MES-SA, 72 h, read-out: IC50
Structure (SMILES),pIC50 [2],pIC50 [4],Ratio IC50 [5],Activity [6],IC50 ([7]; read-out: IC50) [µM],IC50 ([2]; read-out: IC50) [µM],IC50 ([2]; read-out: pIC50 (converted)) [µM],IC50 ([10]; read-out: IC50) [µM],IC50 ([10]; read-out: pIC50 (converted)) [µM],Ratio IC50 [11],IC50 ([4]; read-out: IC50) [µM],IC50 ([4]; read-out: pIC50 (converted)) [µM],IC50 ([12]; read-out: IC50) [µM],IC50 ([12]; read-out: pIC50 (converted)) [µM],IC50 ([13]; read-out: IC50) [µM],IC50 ([13]; read-out: pIC50 (converted)) [µM],"IC50 [14, 27] [µM]",IC50 ([15]; read-out: IC50) [µM],IC50 ([15]; read-out: pIC50 (converted)) [µM],Activity [18],also measured
COc1ccc(NC(=S)NNC(=S)Nc2ccc(OC)cc2)cc1,inactive,inactive,,,,,,,,,,,,,,,,,,,Activity [1]: inactive; Activity [3]: inactive
COc1ccc(NC(=S)N/N=C2\C(=O)Nc3ccccc32)cc1,,,1.87,inactive,4.15,3.59,3.47,4.84,4.68,2.04,6.1,6.03,7.82,7.59,7.49,7.41,12.1,3.78,3.98,inactive,Activity [8]: inactive; Ratio IC50 [9]: 3.17; inhibition [16]: Active; Ratio IC50 [17]: 1.6; Activity [19]: inactive
C/C(=N\NC(=S)Nc1ccc(C)cc1)c1ccccn1,,,6.25,Active,0.029,0.0018,0.0017,0.021,0.0204,1.15,0.016,0.017,0.0404,0.0372,0.017,0.0162,0.065,0.036,0.0331,Active,"IC50 ([7]; read-out: pIC50 (converted)): 0.0257 µM; IC50 ([14]; Homo sapiens, MES-SA, 72 h, read-out: pIC50 (converted)): 0.0417 µM; Activity [20]: Non-Toxic"
COc1ccc(NC(=S)NNc2nc3ccccc3s2)cc1,inactive,inactive,,,,,,,,,,,,,,,,,,,Activity [21]: inactive; pIC50 [12]: inactive; Activity [22]: inactive; pIC50 [15]: inactive; Activity [23]: inactive; Activity [24]: inactive
O=C1Nc2ccccc2/C1=N/NC(=S)Nc1ccc([N+](=O)[O-])cc1,,,1.77,inactive,7.55,4.74,4.68,8.78,8.91,1.82,9.17,8.51,8.2,7.76,25.7,24.5,15.8,4.58,4.47,inactive,Activity [8]: inactive; Ratio IC50 [9]: 3.55; inhibition [25]: Active; inhibition [16]: Active; Ratio IC50 [17]: 2.98; Activity [19]: inactive
COc1cc(N/N=C2/C(=O)Nc3ccccc32)ncn1,,,,,,,129,,,,,91.2,,55,,,,,,,pIC50 [26]: inactive; pIC50 [13]: inactive; IC50 ([14]; mes-sa): Not Active
